The list is not random: actives were taken first. Their share in the collection is about 4%.
E-sel inducer = induces E-selectin expression in human endothelial cells. 260,000 tested, 0.37% active. activation, % at 7.58 µM. P16581. HUVEC E-selectin immunofluorescence imaging; normalized: neutral wells 0, TNF-alpha wells 100;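 active means mean E-selectin-positive cell signal at least 10% of the positive control, reached in at least 60% of replicates, without over 20% cell loss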
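Assay system: HUVEC primary endothelial cells. Input: 3,000 HUVEC seeded per well. Doses: one compound dose added by pin transfer. Read-out basis: % PE-positive cells. Benchmarks: TNF-alpha high, DMSO low. Detection: immunofluorescence imaging. Buffer or medium: EGM-2, gelatin.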
Statin myotox sup = suppressors of simvastatin-induced myotoxicity in C2C12 myotubes | rescue of ATP level, % at 7.49 µM | ATP luminescence, 48 h; scaled: DMSO 0, geranylgeraniol control 100 | 330,000 tested, 0.78% active;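 active means mean ATP rescue above about 67%, or every replicate alone reaching that limit, limit read from the data, passing the limit was not always enough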;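 further: myotubes were challenged with 10 µM simvastatin during compound exposure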
rRNA inh HTS = inhibits bacterial ribosomal RNA function over humanized ribosomes; GFP signal change (wild-type ribosome), % (concentration not given with the values); 350,000 tested, 1.6% active; E. coli WT GFP vs humanized-ribosome RFP mutants, fluorescence, 24 h; stronger effect = lower value; DMSO median 0, no signal -100;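 active means significant combined selectivity score with lowered wild-type GFP, culture density cut under 30%, mutant RFP and density less affected; inactive means any of these conditions unmet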
FGF22 binding = FGF22 (human) thermal shift binding. recombinant FGF22 thermal shift, SYPRO orange fluorescence; percent of sucrose octasulfate shift, DMSO zero. activity (Tm shift, normalised), % at 9.99 µM. 340,000 tested, 1.5% active. Q9HCT0;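 active means mean Tm shift, scaled 0 neutral to 100 positive control, at about 1.3% or above, every replicate too, limit read from the data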
Target sequence (Q9HCT0 whole entry, looked up): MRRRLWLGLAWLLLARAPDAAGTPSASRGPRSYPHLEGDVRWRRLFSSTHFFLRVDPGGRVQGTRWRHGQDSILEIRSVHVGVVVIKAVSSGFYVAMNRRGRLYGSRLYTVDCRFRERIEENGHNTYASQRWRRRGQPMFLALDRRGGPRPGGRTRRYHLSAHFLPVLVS
SIRT5 block = blocks human SIRT5 desuccinylation of peptide; 330,000 tested, 1.1% active; inhibition, % at 15 µM; Q9NXA8; Purified SirT5, succinyl-peptide AMC, trypsin-coupled fluorescence; in the data active means inhibition above about 15%
Target sequence (Q9NXA8 whole entry, looked up): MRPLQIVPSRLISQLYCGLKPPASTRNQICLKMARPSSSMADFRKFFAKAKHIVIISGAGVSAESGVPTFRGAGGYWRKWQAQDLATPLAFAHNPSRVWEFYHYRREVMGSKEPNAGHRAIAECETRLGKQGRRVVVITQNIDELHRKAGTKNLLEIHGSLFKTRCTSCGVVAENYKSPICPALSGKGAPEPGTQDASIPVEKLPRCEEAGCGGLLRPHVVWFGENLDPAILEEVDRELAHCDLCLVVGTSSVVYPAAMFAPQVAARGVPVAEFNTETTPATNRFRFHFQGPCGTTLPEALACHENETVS
FN deposition inh = fibronectin deposition inhibition. AH1F fibroblasts, Alexa488-fibronectin deposition fluorescence, overnight. inhibition, % at 12.6 µM. 350,000 tested, 0.086% active. AID 743247;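 active means mean inhibition across replicates of 30% or more, regardless of how many single replicates reach that level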;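 further: positive control wells lacked labelled fibronectin entirely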
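Material: AH1F fibroblast monolayer depositing Alexa488-labelled fibronectin into matrix / Amount: 10000 AH1F cells per well / Signal: fluorescence 485/525 nm / Medium: DMEM, 2% serum / Compound: single dose, pinned / Incubation: 1 h cell adhesion before compound, then overnight fibronectin incubation / Reagent: Alexa488-FN, 24 nM final / Read-out: inhibition of fibronectin deposition signal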
* = called active by the depositor; x = no result given; ! = a repeat was not active.

SMILES	E-sel inducer	Statin myotox sup	rRNA inh HTS	FGF22 binding	SIRT5 block	FN deposition inh
O=S(=O)(NCC1CCCO1)c1ccc(-c2ccc(Cl)cc2)cc1 (centres undefined)	0	x	-25*	0	x	4
COc1ccc(CCNC(=O)COC(=O)c2ccc(OC)cc2OC)cc1	-2	-3	-8	0	2	3
Cc1cccc(C)c1OCc1n[nH]c(=S)n1-c1ccccc1	2	7	-29*	0	x	4
CCN(C(=O)COC(=O)c1ccc2ccccc2n1)c1c(N)n(Cc2ccccc2)c(=O)[nH]c1=O	x	5	16	0	-2	x
O=C(O)CCCCCN=Cc1c(O)c2ccccc2oc1=O	0	x	1	x	0	8
COc1ccc(NC(=O)N2CC(=O)N3[C@@H](CO)[C@H](c4ccc(C#CCC5CCCC5)cc4)[C@@H]3C2)cc1	0	x	5	x	11	x
Cc1nn(-c2ccccc2)c(N)c1Sc1ccccc1[N+](=O)[O-]	-3	x	-37*	0	2	3
CC(C)NC(=O)N(C)C[C@H]1OCCCC[C@H](C)Oc2ccc(NC(=O)Nc3ccc4c(c3)OCO4)cc2C(=O)N([C@@H](C)CO)C[C@H]1C	0	x	0	0	2	x
Cc1ccccc1C(=O)Nc1nnc(-c2ccncc2)o1	5	x	-33*	0	-5	-4
COc1ccc(S(=O)(=O)N2CCCCC2)cc1NC(=O)c1cccnc1SC	2	x	5	0	-8	-9
COc1ccc(NS(=O)(=O)c2ccc(SC)cc2)cc1	x	7	-8	0	1	x
CN(C)C(=O)C[C@@H]1CC[C@H]2[C@@H](COC[C@H](O)CN2CC2CCOCC2)O1	0	-3	2	0	0	-2
Cc1cc(N2CCN(C)CC2)nc2ccc(NC(=S)NCc3cccs3)cc12	x	x	-23*	0	-4	5
CC(=O)Nc1ccc(C(=O)NNC(=O)c2cccs2)cc1	x	x	10	44*	-1	10
CCC(=O)N(C)C[C@H]1Oc2cc(-c3cccc(OC)c3)ccc2S(=O)(=O)N([C@H](C)CO)C[C@@H]1C	1	-12	-8	0	-2	-2
O=C(Nc1ccccc1NC(=O)c1csnn1)c1csnn1	x	x	6	43*	1	-9
CC1CCc2c(C(=O)NCc3cccnc3)csc2C1 (centres undefined)	x	-3	-14	43*	-3	-6
COc1cccc(C(=O)c2c[nH]c(C(=O)NCCCN3CCOCC3)c2)c1	2	x	7	43*	-1	-18
C[C@@H]1CN([C@H](C)CO)C(=O)c2cc(NC(=O)Cn3cnnn3)ccc2O[C@H]1CN(C)Cc1ccc(C(F)(F)F)cc1	1	36	-2	0	-7	-9
O=C(NNC(=O)c1cccs1)c1ccncc1	x	x	10	0	22*	0
CC(C)(C)NC(=O)CSc1nnc(NC(=O)c2ccccc2Cl)s1	3	x	-3	1	-6	-15
Cn1cc(CN2CCC(C(=O)N3CCCC3)CC2)c(-c2ccccc2F)n1	0	x	16	43*	0	8
COc1ccc(CCNC(=O)CCCNC(=O)Cn2cnc3sc(C)c(C)c3c2=O)cc1OC	x	x	13	44*	-5	-10
N#Cc1c(N)[nH]c(C(=O)c2ccccc2)c1-c1ccc(Cl)cc1	x	x	-44*	0	0	x
Cn1c(=O)c(C#N)c(-c2ccc(F)cc2)c2cc(C(=O)c3cc(Cl)cc(Cl)c3O)cnc21	1	-60	-28*	0	0	-6
SMILES	E-sel inducer	Statin myotox sup	rRNA inh HTS	FGF22 binding	SIRT5 block	FN deposition inh
COc1ccc(NC(=O)Nc2ccc3c(c2)C(=O)N([C@@H](C)CO)C[C@H](C)[C@H](CN(C)Cc2ccncc2)OCCCC[C@H](C)O3)cc1	2	x	-3	1	1	x
CCCC(=O)Nc1ccc(Cl)c(NC(=S)NC(=O)c2ccco2)c1	x	x	-16*	1.5*	x	0
CC(C)NC(=O)Nc1ccc2c(c1)C(=O)N(C)[C@H]1CC[C@H](CC(=O)Nc3ccccc3)O[C@@H]1CO2	0	13	-3	0	-1	-11
CC(=O)N1CCCc2cc(S(=O)(=O)Nc3ccccc3C)ccc21	0	4	0	44*	-4	1
COc1cc(/C=N/NC(=O)C(=O)NCC2CCCO2)cc(Cl)c1O (centres undefined)	x	-9	-4	-1	2	4
Cc1[nH]c2ccc(C(=O)O)cc2c1C	x	7	x	x	x	1
COCC(=O)Nc1ccc2c(c1)OC[C@H](C)N(CCC(F)(F)F)C[C@@H](C)[C@H](OC)CN(C)C2=O	0	9	0	x	-2	x
C[C@@H](NC(=O)C[C@@H]1C=C[C@H](NC(=O)Cc2ccccn2)[C@H](CO)O1)c1ccccc1	0	4	-1	0	-3	-3
Cc1ccc(NC(=O)C2(c3ccccc3)CC2(Cl)Cl)cc1C (centres undefined)	x	143*	x	x	x	-2
CCC(C)NCCOCCOc1ccc(Cl)c2ccccc12 (centres undefined)	2	-1	-53*	0	-4	-2
CC(=O)NC(CC(=O)N1CCN(C(C)=O)CC1)c1ccccc1 (centres undefined)	x	11	16	0	25*	-2
C/C=C/c1cnc2c(c1)C(=O)N([C@@H](C)CO)C[C@H](C)[C@@H](CN(C)C(=O)NC1CCCC1)O2	0	6	0	1	17*	x
Cc1cc(NC(=O)CSc2nc(Cc3ccccc3)c(C)[nH]2)no1	x	2	1	0	-8	5
C[C@H]1CN=C(Nc2ccccc2)N1CCC1CCCCC1	0	2	2	0	22*	5
COc1ccc(CCCC(=O)N/N=C\c2cccs2)cc1	0	x	-23*	0	1	-1
CC(C)(CNC(=O)c1cccc(S(=O)(=O)NCc2ccccc2)c1)N1CCOCC1	-1	2	9	0	-2	5
COc1ccccc1N(CC(=O)NCCSc1ccccc1)S(C)(=O)=O	x	1	x	x	x	-1
COc1ccc(CNC(=O)c2cc(=O)c3cc(C)cc(C)c3o2)cc1	0	0	14	0	24*	-4
C[C@@H]1CN([C@@H](C)CO)C(=O)c2cccc(NC(=O)Nc3ccc(C(F)(F)F)cc3)c2O[C@@H]1CN(C)S(=O)(=O)c1ccccc1	2	1	0	x	x	x
CO[C@H]1CN(C)C(=O)c2cc(NC(=O)Nc3ccccc3F)ccc2OC[C@@H](C)N(C)C[C@H]1C	0	2	-1	0	-9	-8
